Data from the RNAGym collection of RNA variant scans (doi:10.1126/science.aae0568).
Variants at the floor of the assay were thinned out.

B1: tRNA (parent)
chain: GUUCCGUUGGCGUAAUGGUAACGCGUCUCCCUCCUAAGGAGAAGACUGCGGGUUCGAGUCCCGUACGGAACG

Variants of: B1
Test: yeast fitness relative to wild type (ratio to wild type); higher = fitter; tRNA-Arg(CCU), competitive growth, 37 C, YPD
Procedure, shortened: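 Start and end populations of a pooled competition were compared by 100-nucleotide paired-end sequencing of gene amplicons. The Saccharomyces cerevisiae strains carried tRNA-Arg(CCU) gene variants at the native genomic locus, synthesised with a 3% per-site mutation rate at 69 sites, and competed in YPD at 37°C for 24 hours in six parallel replicates. Darwinian fitness relative to wild type was based on the change in genotype frequencies. Genotypes required ≥ 100 starting reads, and estimates < 0.5 were set to 0.5.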

**Q.** With GUUCCGUUGGCGUAAGGGUAACGCGUCUGCCUCCUAAGGAGAAGACUGCGGGUUCGAAUCCCGUACGGAACG [U16G C29G G58A] as the variant, how does the yeast fitness read?
**A.** 0.59

**Q.** With GUUCCGUUGGCGUAAUGGUAACGCGUCUCCCUCCCAAGGCGAAGACUGCGGGUUCGAGUCCCGUACGGAACG [U35C A40C] as the variant, how does the yeast fitness read?
**A.** 0.795

**Q.** For GUUCCGUUGGCGUAAUGGUAACGCGUCUGUCUCCUAAGGACAAGACUGCGGGUUCGAGUCCCGUAGGAAACG [C29G C30U G41C C66G G68A], which yeast fitness is on record?
**A.** ≤ 0.5

**Q.** With GUUCCGUUGGCGUAAUGGUAACGCGUCUUCCUCCUAAGGAGAAGAGUGCGGGUUCAAGUACGGUAAGGAACG [C29U C46G G56A C60A C62G C66A] as the variant, how does the yeast fitness read?
**A.** 0.543

**Q.** For GUUCCGUUGGCGUAAUGGUAAGGCGUCUCCCUCCGAAGGAGAAGACUGCGGGUUCGAGUCCCGUACGGAACG [C22G U35G], which yeast fitness is on record?
**A.** 0.62

**Q.** Which yeast fitness does the source give for GUUCCGUUGGCGUAAUGGUAACGGGUCUCCCUCCUAAGGAGAAGCCUGCGGGUUCGAGUCCCGUACGGAACG [C24G A45C] here?
**A.** 0.629

**Q.** Which yeast fitness does the source give for GUUCAGUUGGCGUAAUGGUAACGCGUCUCCCUCCUAAGGAGAAGACUGCGGGUUCGAGUGCCGUAGGGGACG [C5A C60G C66G A69G] here?
**A.** ≤ 0.5

**Q.** Which yeast fitness does the source give for GGUUCGUUGGCGUAAUGGUAACGCGUCUCCCUGCUAUGGAGAAGACUGCGGGUUCGAGUCCCGGACGGAACG [U2G C4U C33G A37U U64G] here?
**A.** ≤ 0.5

**Q.** For GUUCCGUUGGCGUAAUGGUAAGGCGUCUCCCUCCUAAGGAGAAGACUGCGGGUUAGAGUACCGUACGGAACG [C22G C55A C60A], which yeast fitness is on record?
**A.** ≤ 0.5

**Q.** With GUUCCGUUGGCGUAAUGGUAACGCGUAUCCCCCCUAAGGAGCAGAUUGCGGGUUCGAGUCCUGUACGGAACG [C27A U32C A42C C46U C62U] as the variant, how does the yeast fitness read?
**A.** ≤ 0.5

**Q.** For GUUCCGUUGGCGUAAUGGUGACGCGUCUCCCUCCUAAGGAGAAGACUGAGGGUUCGAGUCCCGUGCGGAACG [A20G C49A A65G], which yeast fitness is on record?
**A.** 0.619

**Q.** Which yeast fitness does the source give for GUUCCGUUGGCGUAAUGGUAACGCGUCUCCCUCCAAAGGAGAAGACUGCGGGUUCGAGUGCCAUACGGAACG [U35A C60G G63A] here?
**A.** 0.503

**Q.** For GUUCUGUUGGCAUAAUGGUAACGCGUCUCCCUCCUAAGGUGAAGGCUGCGGGUUCGAGUACCAUACGGAACG [C5U G12A A40U A45G C60A G63A], which yeast fitness is on record?
**A.** ≤ 0.5

**Q.** For GUUCCGUUGGUGUGAUGGUAACGGGUUUCCCUCCUAAGGAACAGACUGCGGGUUCGAGUCCCGUACCGAACG [C11U A14G C24G C27U G41A A42C G67C], which yeast fitness is on record?
**A.** ≤ 0.5

**Q.** Which yeast fitness does the source give for GUUCCGUUGACGUAAUGGAAACGCGUCUCCCUCCUAAGGCGCAGACUGCGGGUUCGAGUCCCGUACGCAACG [G10A U19A A40C A42C G68C] here?
**A.** 0.582

**Q.** Which yeast fitness does the source give for GUUCCGUUGGCGUAUUGGUAACGCGUCUCCGUCCUAAGGAGAAGACUGCGGGUGCGAGUCCCGUACGGAACG [A15U C31G U54G] here?
**A.** ≤ 0.5

**Q.** Which yeast fitness does the source give for GUCCCGUUGGCGUAAUGGAAAUGCGUCUCCCUCCUAAGGAGAAGACUGCGGGUUCGAGUCCCGUACGGAACG [U3C U19A C22U] here?
**A.** 0.558

**Q.** Which yeast fitness does the source give for GUUCCGUUGGCGUAAUGGUAAGGCGUCUCCCUCCUAAGGAGAAGACUGCGGGUUCGAGUCCCGUCCGGAACG [C22G A65C] here?
**A.** 0.863

**Q.** Which yeast fitness does the source give for GUUCCGUUGGCGUAAUGGUGACGCGUUUCCCUCCUAAGGAGAAGACUGCGGGUUCGAGUCCCGUAUGGAACG [A20G C27U C66U] here?
**A.** 0.689

**Q.** Which yeast fitness does the source give for GUUCCGUUAGCGUAAUGGUAACGCGUCCCCCUCCUAAGGAGAAGACUGCGGGUUCGAGUCCCGUACGGAACG [G9A U28C] here?
**A.** 0.855

**Q.** Which yeast fitness does the source give for GUUCCGUUGGCGUAAUGGUAACGCGUCUCCCUCCUAAGGAGAAGACUGCGGGUUCGGGGCCCGUACGGAACG [A57G U59G] here?
**A.** 0.941

**Q.** For GUUCUGUUGGCGUAAUGGUUACGCGUCUCCCUCCUAAGGAGAAGACUGCGGGUUCGAGUCUUGUACGGAACG [C5U A20U C61U C62U], which yeast fitness is on record?
**A.** ≤ 0.5

**Q.** For GUUCCGUUGGCGUAAUGGAAACGUGUCUCCCUCCUAAGGAGAAGACUGCGGGUUCGAGUCCCGUACGGAACG [U19A C24U], which yeast fitness is on record?
**A.** 1.03

**Q.** For GUUCCGUUGGCGUAAUGGUAACGCGUCUCCCUCCUAAGGAGAAAACUGCGGGUCCCAGUCCCGUACGGAACG [G44A U54C G56C], which yeast fitness is on record?
**A.** ≤ 0.5

**Q.** With GUUCCGUUGGCGUAAUGGUAACGCGUCUCCCUCCUAAGGGGAAGACUGGGGGUUCGAGUCCCGUACGGAACG [A40G C49G] as the variant, how does the yeast fitness read?
**A.** 0.655

**Q.** Which yeast fitness does the source give for GUUCCGUUGGCGUAAUGGUAACGCGUCUCCCUCCAAAGGAGAAAACUGCGGGUUCGAGUCCCGUACGGAACG [U35A G44A] here?
**A.** 0.715

**Q.** With GUUCCGUUGGCGUAAUGGUAACGCGUCUCCCUCCUAAGGAGGAGACUGCGGGUUCGAGUUCCGUACGGGUCG [A42G C60U A69G A70U] as the variant, how does the yeast fitness read?
**A.** ≤ 0.5

**Q.** Which yeast fitness does the source give for GUUCCGUUGGCGUAAUGGUAUCGCGUCUCCCUCCUGAGGAGAUGACUGCGGGUUCGAGUCCCGUACGGAACG [A21U A36G A43U] here?
**A.** 0.729

**Q.** For GUUUCGUUGGCGUAAUGGUAACGCGUCCCCCUCCUCAGGAGAAGACUGCGGGUUCGAGUCCCGUACGGAACG [C4U U28C A36C], which yeast fitness is on record?
**A.** ≤ 0.5

**Q.** For GUUCCGUUGGCGUAAUGGUAACGCGUCUCCCUCCUAAGGAGAAGACGGCGGGUUCGAGUCCGGUACGAAACG [U47G C62G G68A], which yeast fitness is on record?
**A.** 0.525

**Q.** Which yeast fitness does the source give for GUUCCGUUGGCAUAAUGGUAACGCGUCUCCCUGCUCGGGAGAAAACUGCGGGUUCGAGUCCCGUACGGAACG [G12A C33G A36C A37G G44A] here?
**A.** ≤ 0.5

**Q.** For GUCCCGUGGGCGUAAUGGUGACGGGUCUCCCUCCUAAGGAGAAGACUGCGGGUUCGAGUCCCGUACGGAACG [U3C U8G A20G C24G], which yeast fitness is on record?
**A.** ≤ 0.5

**Q.** Which yeast fitness does the source give for GUUCCGUUGGCGUAAUGGUGACGCGUCUCCCUCCUAAGGAGAAGACUGCAGGUUCGAGCCCCGUACGGAACG [A20G G50A U59C] here?
**A.** 0.571

**Q.** For GUUGCGUUGGCGUAAUGGUAACGCGUCUCCCUCCUAAGGAGAAGACUGCGGGUUCGAGUCCCGUAAGGAACG [C4G C66A], which yeast fitness is on record?
**A.** 0.61

**Q.** Which yeast fitness does the source give for GCUUCGUUGGCGUAAUGGUAACGCGUCUCCCUCCUACGGAGAAGACUACGGGUUCGAGUGCCGUUCGGAACG [U2C C4U A37C G48A C60G A65U] here?
**A.** ≤ 0.5

**Q.** With GUUCCGUUGGCGUAAUGGUAACGUGUCUCCCUCCUAGGGAGAGGACUGAGGGUUCGAGUCCCGUACGGAACG [C24U A37G A43G C49A] as the variant, how does the yeast fitness read?
**A.** ≤ 0.5

**Q.** With GUUCGGUUGGCGUAAUGGUAACGCGUCUCCCUCCUAAGGAGAAGACUGCGGGUUCGAGUCCCCUACGGAACG [C5G G63C] as the variant, how does the yeast fitness read?
**A.** 0.626

**Q.** With GUUCCGUUGGCGUAAUGGUAACGCGUUUCCCUCCUACGGAGAAGACUGCGGGUUCGAGUGCCGUGCGGAACG [C27U A37C C60G A65G] as the variant, how does the yeast fitness read?
**A.** ≤ 0.5
